System: Fibroblast
Experiment: Multiplex assay against human fibroblast
Type: toxicity, cell-based
Summary of the method: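 Live cells carried four stains from seeding: Hoechst33342, BioTracker Green Microtubule Cytoskeleton Dye, MitoTracker Red and Annexin V Alexa Fluor 680. They were imaged on a CQ1 microscope at 37°C and 5% CO2 after compound addition. Using CellPathfinder machine-learning gating, cells were split into Hoechst high-intensity objects or normal cells, normal cells into healthy, pyknosed or fragmented nuclei, and pyknosed cells into mitotic or apoptotic; tubulin, mitochondrial-mass and membrane-permeability phenotypes are per cents of healthy-nucleus cells.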

[1] = 12 h, 1 µM, compound concentration 1 uM, replicate 1
[2] = 12 h, 1 µM, compound concentration 1 uM, replicate 2
[3] = 12 h, 10 µM, compound concentration 10 uM, replicate 1
[4] = 12 h, 10 µM, compound concentration 10 uM, replicate 2
[5] = 24 h, 1 µM, compound concentration 1 uM, replicate 1
[6] = 24 h, 1 µM, compound concentration 1 uM, replicate 2
[7] = 24 h, 10 µM, compound concentration 10 uM, replicate 1
[8] = 24 h, 10 µM, compound concentration 10 uM, replicate 2
[9] = 48 h, 1 µM, compound concentration 1 uM, replicate 1
[10] = 48 h, 1 µM, compound concentration 1 uM, replicate 2
[11] = 48 h, 10 µM, compound concentration 10 uM, replicate 1
[12] = 48 h, 10 µM, compound concentration 10 uM, replicate 2

## C=CCN1C[C@H](C(=O)N(CCCN(C)C)C(=O)NCC)C[C@@H]2c3cccc4[nH]cc(c34)C[C@H]21 [CABERGOLINE]
[1]
  Population Apoptotic (%): 69%
  Population Fragmented Nuclei (%): 13%
  Population Healthy Nuclei (%): 78%
  Population Hoechst High Intensity Objects (%): 6%
  Population Membrane Permeable-Phenotype (%): 0%
  Population Mitochondria Different-Phenotype (%): 2%
  Population Mitotic Cells (%): 30%
  Population Normal (%): 93%
  Population Pyknosed Nuclei (%): 7%
  Population Tubulin-Different-Phenotype (%): 26%
  Total Cell Count: 186
[2]
  Population Apoptotic (%): 35%
  Population Fragmented Nuclei (%): 20%
  Population Healthy Nuclei (%): 46%
  Population Membrane Permeable-Phenotype (%): 4%
  Population Mitochondria Different-Phenotype (%): 1%
  Population Mitotic Cells (%): 64%
  Population Pyknosed Nuclei (%): 33%
  Population Tubulin-Different-Phenotype (%): 25%
  Total Cell Count: 144
[3]
  Population Apoptotic (%): 50%
  Population Fragmented Nuclei (%): 25%
  Population Healthy Nuclei (%): 64%
  Population Hoechst High Intensity Objects (%): 3%
  Population Membrane Permeable-Phenotype (%): 0%
  Population Mitochondria Different-Phenotype (%): 11%
  Population Mitotic Cells (%): 50%
  Population Normal (%): 96%
  Population Pyknosed Nuclei (%): 10%
  Population Tubulin-Different-Phenotype (%): 46%
  Total Cell Count: 248
[4]
  Population Apoptotic (%): 35%
  Population Fragmented Nuclei (%): 44%
  Population Healthy Nuclei (%): 39%
  Population Hoechst High Intensity Objects (%): 5%
  Population Membrane Permeable-Phenotype (%): 6%
  Population Mitochondria Different-Phenotype (%): 10%
  Population Mitotic Cells (%): 64%
  Population Normal (%): 94%
  Population Pyknosed Nuclei (%): 16%
  Population Tubulin-Different-Phenotype (%): 53%
  Total Cell Count: 178
[5]
  Population Apoptotic (%): 68%
  Population Fragmented Nuclei (%): 15%
  Population Healthy Nuclei (%): 74%
  Population Hoechst High Intensity Objects (%): 4%
  Population Membrane Permeable-Phenotype (%): 1%
  Population Mitochondria Different-Phenotype (%): 3%
  Population Mitotic Cells (%): 31%
  Population Normal (%): 95%
  Population Pyknosed Nuclei (%): 10%
  Population Tubulin-Different-Phenotype (%): 33%
  Total Cell Count: 198
[6]
  Population Apoptotic (%): 44%
  Population Fragmented Nuclei (%): 24%
  Population Healthy Nuclei (%): 46%
  Population Hoechst High Intensity Objects (%): 6%
  Population Membrane Permeable-Phenotype (%): 3%
  Population Mitotic Cells (%): 55%
  Population Normal (%): 93%
  Population Pyknosed Nuclei (%): 29%
  Population Tubulin-Different-Phenotype (%): 39%
  Total Cell Count: 132
[7]
  Population Apoptotic (%): 73%
  Population Fragmented Nuclei (%): 28%
  Population Healthy Nuclei (%): 65%
  Population Hoechst High Intensity Objects (%): 1%
  Population Membrane Permeable-Phenotype (%): 0%
  Population Mitochondria Different-Phenotype (%): 7%
  Population Mitotic Cells (%): 26%
  Population Normal (%): 98%
  Population Pyknosed Nuclei (%): 5%
  Population Tubulin-Different-Phenotype (%): 44%
  Total Cell Count: 274
[8]
  Population Apoptotic (%): 43%
  Population Fragmented Nuclei (%): 43%
  Population Healthy Nuclei (%): 46%
  Population Hoechst High Intensity Objects (%): 10%
  Population Membrane Permeable-Phenotype (%): 2%
  Population Mitochondria Different-Phenotype (%): 5%
  Population Mitotic Cells (%): 56%
  Population Normal (%): 89%
  Population Pyknosed Nuclei (%): 9%
  Population Tubulin-Different-Phenotype (%): 53%
  Total Cell Count: 181
[9]
  Population Apoptotic (%): 56%
  Population Fragmented Nuclei (%): 15%
  Population Healthy Nuclei (%): 75%
  Population Hoechst High Intensity Objects (%): 5%
  Population Membrane Permeable-Phenotype (%): 0%
  Population Mitochondria Different-Phenotype (%): 6%
  Population Mitotic Cells (%): 43%
  Population Normal (%): 94%
  Population Pyknosed Nuclei (%): 8%
  Population Tubulin-Different-Phenotype (%): 34%
  Total Cell Count: 189
[10]
  Population Apoptotic (%): 58%
  Population Fragmented Nuclei (%): 24%
  Population Healthy Nuclei (%): 54%
  Population Hoechst High Intensity Objects (%): 7%
  Population Membrane Permeable-Phenotype (%): 6%
  Population Mitochondria Different-Phenotype (%): 1%
  Population Mitotic Cells (%): 41%
  Population Normal (%): 92%
  Population Pyknosed Nuclei (%): 21%
  Population Tubulin-Different-Phenotype (%): 33%
  Total Cell Count: 156
[11]
  Population Apoptotic (%): 72%
  Population Fragmented Nuclei (%): 24%
  Population Healthy Nuclei (%): 68%
  Population Hoechst High Intensity Objects (%): 4%
  Population Membrane Permeable-Phenotype (%): 1%
  Population Mitochondria Different-Phenotype (%): 4%
  Population Mitotic Cells (%): 27%
  Population Normal (%): 95%
  Population Pyknosed Nuclei (%): 6%
  Population Tubulin-Different-Phenotype (%): 46%
  Total Cell Count: 282
[12]
  Population Apoptotic (%): 46%
  Population Fragmented Nuclei (%): 52%
  Population Healthy Nuclei (%): 37%
  Population Hoechst High Intensity Objects (%): 5%
  Population Membrane Permeable-Phenotype (%): 6%
  Population Mitochondria Different-Phenotype (%): 11%
  Population Mitotic Cells (%): 53%
  Population Normal (%): 94%
  Population Pyknosed Nuclei (%): 9%
  Population Tubulin-Different-Phenotype (%): 44%
  Total Cell Count: 170

From ChEMBL document CHEMBL5058577, “EUbOPEN Chemogenomics Library 2 (Multiplex)” (2022)
